Screening data as filed in PubChem BioAssay.
The list is not random: actives were taken first. Their share in the collection is about 0.91%.
Arbovirus anti = antivirals against arbovirus infection, primary screen, cell-based, full library, 10K replicate subset | inhibition, % at 10 µM | arbovirus infection cell-based antiviral screen | 200,000 tested, 0.37% active; in the data active = inhibition above about 30%
Lipid droplet = inhibitors of hepatocyte lipid droplet formation, primary screen, imaging, high-throughput imaging, BODIPY stain. AML12 mouse hepatocytes, oleate lipid droplets. inhibition, % at 6.5 µM. 240,000 tested, 0.4% active;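 active = lipid droplet intensity inhibited by at least 50%, with more than 500 cells counted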
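Material – mouse AML12 hepatocyte cell line, fixed after treatment · Compound dosing – one dose, 6.5 µM compound · Times – compound with oleate, overnight · Measured by – Image-based BODIPY and DAPI two-channel analysis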
TNF necrop inh = inhibitors of TNF-alpha triggered necroptosis, primary screen, cell-based, Jurkat FADD-/-, single concentration | Jurkat FADD-/- TNF necroptosis rescue, ATP luminescence, 24 h; 0 = TNF only, 100 = no-TNF cells | activation (protection from cell death), % at 10 µM | 220,000 tested, 0.068% active;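 active = activation, meaning protection from cell death, of at least 50% relative to plate controls; inactive = activation below 50%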;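 note: necroptosis triggered by 40 ng/mL TNF-alpha added together with compound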
Pf gametocyte = late stage P. falciparum gametocyte viability inhibitors, primary screen, ATP luminescence, HTS; inhibition, % at 10.9 µM; 150,000 tested, 0.065% active; AID 743093, 2013; P. falciparum stage V gametocytes, 24 h;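 active = inhibition above the mean plus 3 SD of compounds within the control limits, set per campaign, cut at about 38% in these data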
zVAD death inh = inhibitors of zVAD-triggered necroptosis, primary screen, L929 cells; 220,000 tested, 0.38% active; viability rescue, % at 10 µM; L929 zVAD necroptosis rescue, ATP luminescence, 24 h; with zVAD 60 µM; AID 1377, 2008;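 active = activation, scaled between plate controls, above about 75%, limit read from the data; inactive = activation under that limit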
Lipid drop inh = hepatocyte lipid droplet accumulation inhibitors, confirmation, imaging, AML12 mouse hepatocytes, single concentration, high-content; BODIPY lipid droplet imaging; droplets induced with 100 µM oleic acid; AID 463183, 2010; inhibition, % at 5.2 µM; 870 tested, 65% active; shares compounds with Lipid droplet;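 active = inhibition of lipid droplet metric at least 50%, with more than 300 cells in each of four replicates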
AML12 tox img = AML12 hepatocyte cytotoxicity, counter-screen for hepatic lipid droplet formation project, imaging, DAPI nuclear morphology imaging; shares compounds with Lipid droplet; AML12 mouse hepatocytes; active compounds read high; cells fed 100 µM oleate overnight; z-score at 5 µM; 870 tested, 3% active; AID 463200, 2010; in the data active = z-score above about 6.3;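 note: compound exposure lasted overnight at 37 °C before fixation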
AML12 tox conf = AML12 hepatocyte cytotoxicity, confirmation, cytotoxicity control for hepatic lipid droplet formation project, cell-based, single concentration. shares compounds with Lipid droplet. AML12 mouse hepatocyte viability, ATP luminescence; cells loaded with 100 µM oleic acid. cytotoxicity, % at 50 µM. 530 tested, under 10 active. AID 463219, 2010;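 active = cytotoxicity above 50% in each of four replicates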;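 note: compound exposure lasted overnight at 37 °C before the ATP read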
Hits are given with their value; i = inactive; nt = no result given.

SMILES | Arbovirus anti | Lipid droplet | TNF necrop inh | Pf gametocyte | zVAD death inh | Lipid drop inh | AML12 tox img | others
CCSC(=O)N(CC)CC(=O)Nc1c(CC)cccc1CC | i | 56.4 | i | nt | i | 86.7 | i | AML12 tox conf=i
COc1ncccc1C(=O)NC1CCCc2c1cnn2-c1ccc(C)c(C)c1 (configuration not stated) | nt | 57.5 | nt | nt | nt | 92.1 | i | AML12 tox conf=i
COc1ccc(C(=O)OC(C)C(=O)Nc2cc(C(F)(F)F)ccc2Cl)c(OC)c1OC (configuration not stated) | i | 80 | i | nt | i | 107 | i | AML12 tox conf=i
O=C(NCc1ccc2c(c1)OCO2)c1cccc(S(=O)(=O)N2CCCC2)c1 | nt | i | nt | nt | nt | nt | nt
CC(Sc1nccn1C)C(=O)Nc1ccccc1 (configuration not stated) | nt | i | nt | nt | nt | nt | nt
CCC(=O)N(Cc1cc(=O)[nH]c2ccccc12)c1ccc(OC)cc1 | nt | i | nt | nt | nt | nt | nt
COc1ccc(C(=O)NCCn2cc(SCC(=O)NCC3CCCO3)c3ccccc32)cc1OC (configuration not stated) | nt | i | nt | nt | nt | nt | nt
O=C(CNC(c1ccccc1)c1ccccc1)NCc1ccccc1Cl | nt | i | nt | nt | nt | nt | nt
COc1cccc(N=Nc2c(C)[nH]n(-c3ccccc3)c2=O)c1 | nt | 51.2 | nt | i | nt | 102.6 | i | AML12 tox conf=i
COc1ccc2c(c1)cc(C(=O)N[C@@H](CCSC)C(=O)N1CCC(C(=O)O)CC1)n2C | nt | i | nt | nt | nt | nt | nt
CCC(C)c1ccc(O)c(NC(=O)c2cccnc2)c1 (configuration not stated) | i | nt | i | nt | i | nt | nt
CN(C)c1ccc(NC2=C([N+](=O)[O-])CS(=O)(=O)C2)cc1 | i | 84 | i | nt | i | i | i
O=C(CSCC(=O)N1CCCc2ccccc21)Nc1nc(-c2ccccc2)cs1 | i | 69.0 | i | nt | i | 90.0 | i | AML12 tox conf=i
C=CCN(Cc1cc(OC)ccc1OC)C(=O)c1cc2ccc(OC)cc2[nH]1 | nt | i | nt | nt | nt | nt | nt
CCOc1ccc(CN(C)C(=O)CNC(=O)c2ccc3ccccc3c2)cc1OC | nt | 88 | nt | nt | nt | 107 | i | AML12 tox conf=i
O=C(CSc1nc(-c2ccccc2)nc2ccccc12)Nc1cccc(C(=O)O)c1 | i | i | i | i | i | nt | nt
COc1cccc(C(=O)NCCC(=O)NCc2cc(=O)n(C)c(=O)n2C)c1 | nt | i | nt | nt | nt | nt | nt
O=c1c(Cl)c(N2CCCCC2)cnn1-c1nc2ccccc2[nH]1 | i | nt | i | i | i | nt | nt
CCN1CCN(c2cc(C(C)C)nc3c(-c4ccccc4)c(C)nn23)CC1 | nt | 55.3 | i | i | i | i | i
c1ccc(COc2cccc(CN3CCc4ccccc4C3)c2)cc1 | nt | i | nt | i | nt | nt | nt
CN1CCN(C(=O)CNc2ccc(C(F)(F)F)cc2[N+](=O)[O-])CC1 | i | i | i | nt | i | nt | nt
COc1ccc2c(c1)O[C@@H](c1cccc(C(F)(F)F)c1)[C@H](OC(=O)NCCc1ccc(OC)c(OC)c1)C2=O | i | 64.3 | i | nt | i | 75.3 | i
Cn1c(=O)c(=O)n(C)c2cc(N3CCCC3)c(NS(=O)(=O)c3ccc(Cl)cc3)cc21 | nt | 50.1 | nt | nt | nt | i | i
COc1ccc(/C=N/N=C2\SCC(=O)N2c2c(C)n(C)n(-c3ccccc3)c2=O)cc1OC | i | 62 | i | i | i | i | i
CC(C)(C)N/N=C1\CC(c2ccccc2)Oc2ccccc21 (configuration not stated) | i | i | i | i | i | nt | nt
SMILES | Arbovirus anti | Lipid droplet | TNF necrop inh | Pf gametocyte | zVAD death inh | Lipid drop inh | AML12 tox img | others
O=C(Cc1ccccc1)Nc1ncnc2c1C(c1ccccc1)c1c(ccc3ccccc13)O2 (configuration not stated) | nt | nt | nt | i | nt | nt | nt
CCCCCCNC(=O)c1cn(CC)c2cc(N3CCN(C)CC3)c(F)cc2c1=O | nt | 53 | nt | nt | nt | i | i
Cc1ccc2c(ccc(=S)n2C)c1 | i | i | i | nt | i | nt | nt
C=CCOc1ccc(/C=C/C(=O)Nc2ccc(C(=O)NC)cc2)cc1 | i | i | i | i | nt | nt | nt
CCc1ccccc1S(=O)(=O)Cc1ccc(C(=O)NCc2cccs2)o1 | i | i | i | nt | i | nt | nt
COc1ccccc1CNC(=O)CN(C)S(=O)(=O)c1ccc(F)cc1 | nt | i | nt | nt | nt | nt | nt
Cc1ccc(NC(=O)C2CCCN(S(=O)(=O)c3c(C)noc3/C=C/N(C)C)C2)cc1F (configuration not stated) | i | 56.9 | i | nt | i | 76.8 | i | AML12 tox conf=i
COc1cc(NC(=O)COC(=O)C=C(C)C)c(C)cc1[N+](=O)[O-] | i | i | i | i | i | nt | nt
CN1C(=O)C2(OCCCO2)c2ccccc21 | nt | i | nt | i | nt | nt | nt
CN(C)c1ccc(N=Nc2ccccc2Br)cc1 | nt | 67.2 | nt | nt | nt | 112.5 | i | AML12 tox conf=80.6
CC(C)C(C)NC(=O)CSc1nc2scc(-c3ccco3)c2c(=O)n1-c1ccccc1 (configuration not stated) | i | 59.8 | i | i | i | i | i
COc1ccc(C(=O)NCCc2c[nH]c3ccccc23)cc1[N+](=O)[O-] | nt | i | nt | i | nt | nt | nt
CCCN(CCC)c1ccc(CC(=O)NC(C)Cc2ccccc2)cc1 (configuration not stated) | i | 101 | i | i | i | 109 | i | AML12 tox conf=i
CCCc1cc(N2CCCC2)n2nc(C)c(-c3ccccc3)c2n1 | i | 59.9 | i | nt | i | 99.2 | i | AML12 tox conf=i
COC(=O)COc1ccc(S(=O)(=O)Nc2ccc3c(c2)OCCO3)cc1C | nt | i | nt | nt | nt | nt | nt
CCOc1ccccc1NC(=O)CCCNC(=O)c1ccc(Cl)cc1 | nt | 73.2 | nt | nt | nt | 77.8 | i | AML12 tox conf=i
CCOc1ccccc1NC(=O)N1CCCC1C(=O)NCc1cccs1 (configuration not stated) | nt | 73.9 | nt | nt | nt | 94.1 | i | AML12 tox conf=i
Cn1c(=O)c2c(nc(N/N=C/c3ccc(OC(=O)c4ccco4)cc3)n2Cc2ccccc2)n(C)c1=O | i | i | i | i | i | nt | nt
COc1ccc(NC(=O)Cc2c(Sc3ccccc3)c3ccccc3n2C)cc1 | i | 61.1 | i | i | i | 90.6 | i | AML12 tox conf=i
COc1ccc(S(=O)(=O)n2cccc2)cc1OC | nt | i | nt | nt | nt | nt | nt
O=C1CC(c2cc(-c3ccccc3)no2)C1 | nt | i | nt | i | nt | nt | nt
Cc1cccc(C(=O)N[C@H](C(=O)NCCc2ccc(S(N)(=O)=O)cc2)C(C)C)c1 | nt | i | nt | nt | nt | nt | nt
